Data taken from publication PMC3483362 (Journal of inorganic biochemistry, 2012).
“Also recorded” adds a separate entry of the source.

Tests used:
[1] = tested on: Jurkat sh-Bak cells (Bax/Bak-deficient Jurkat cells); assay: Activity against apoptosis-resistant cells; assay type: cell-based, human; details: cisplatin-resistant
[2] = tested on: plasmid (pBR322) DNA; assay: Electrophoresis mobility shift assay; assay type: binding; details: 37 °C, 20 h, increasing molar ratios
Outline: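 pBR322 plasmid DNA (20 µg/mL) in 5 mM Tris/HCl, 50 mM NaClO₄, pH 7.39 was incubated with test compound at compound/DNA molar ratios of 0.25–4.0, 37 °C, 20 h, in the dark. Free DNA and cisplatin-DNA served as controls. Samples ran on 1% agarose in TAE for 1.5 h at 80 V, with GelRed staining for 30 min.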

[3] = Stability in solution by 31P{1H} and 1H NMR; assay type: physicochemical; details: RT
[4] = Solubility; assay type: physicochemical
[5] = tested on: DU-145 human prostate cancer cells; assay: Cell death pathway; assay type: cell-based; details: 24 h
Outline: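 DU-145 cells in RPMI 1640 with 5% FCS, L-glutamine and penicillin/streptomycin were seeded at 1×10⁵ cells/mL and allowed to attach. Test compound (1% DMSO, diluted in water) was given for 24 h. Nuclei were stained with Hoechst (10 µg/ml) and imaged under UV. For flow cytometry, cells went into Hepes pH 7.4 annexin buffer with Annexin V conjugate (0.5 µg/ml) and 7-AAD, 37 °C, 15 min.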

[6] = tested on: DU-145 human prostate cancer cells; assay: Cytotoxicity by modified MTT-reduction method, 24 h; assay type: cell-based; details: DU-145 cells
Outline: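 DU-145 cells were grown in RPMI 1640 with 5% FCS, L-glutamine and penicillin/streptomycin, seeded at 1 ×10⁵ cells/mL and allowed to attach. […] After 24 h, proliferation was read by a modified MTT-reduction method and IC₅₀ derived.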

[7] = tested on: Calf Thymus DNA; assay: Interaction with CT DNA by circular dichroism; assay type: binding; details: drug/DNA ratios 0.1-1.0, 37 °C, 20 h
Outline: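 CT DNA (195 µM) in 5 mM Tris/HCl, 50 mM NaClO₄, pH 7.39 received test compound from fresh 5 mM stocks in DMSO-H₂O (1:99). Mixtures were kept 20 h at 37 °C in the dark. CD spectra were recorded at 25 °C over 220–320 nm, blank-corrected, smoothed with a Savitzky-Golay filter, and expressed in molar ellipticity.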

[8] = tested on: MOLT-4 human leukemia cell line; details: read-out: IC50 MOLT-4; cited from earlier work
[9] = tested on: human Jurkat-T acute lymphoblastic leukemia cells; assay: Cytotoxicity by modified MTT-reduction method, 24 h; assay type: cell-based
[10] = target: human serum albumin (HSA) (Homo sapiens, UniProt P02768); assay: HSA fluorescence quenching; assay type: binding; details: excitation 295 nm, HSA 10 µM, phosphate buffer pH 7.39; compared to cisplatin
Outline: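 HSA (10 µM) in phosphate buffer pH 7.39 received ten successive additions from an 8 mM DMSO stock of test compound, with a read 240 s after each. Tryptophan excitation was at 295 nm and emission was recorded at 300–450 nm at room temperature. Data were fitted to the Stern-Volmer equation F₀/F = 1 + K_SV[Q].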

[11] = tested on: Jurkat cells; assay: Cell death pathway; assay type: cell-based, human; details: 24 h, concentrations for IC50 values
Outline: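 Jurkat cells (5 ×10⁵ cells/ml) exposed to test compound for 24 h. Nuclei stained with Hoechst (10 µg/ml) and photographed under UV light. For flow cytometry, cells were held in annexin binding buffer (140 mM NaCl, 2.5 mM CaCl₂, 10 mM Hepes/NaOH, pH 7.4) with fluorescent AnnexinV (0.5 µg/ml) and 7-AAD (50ng/µl) at 37 °C for 15 min, then diluted with buffer and counted.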

Sequence of human serum albumin (HSA) (P02768 25-609): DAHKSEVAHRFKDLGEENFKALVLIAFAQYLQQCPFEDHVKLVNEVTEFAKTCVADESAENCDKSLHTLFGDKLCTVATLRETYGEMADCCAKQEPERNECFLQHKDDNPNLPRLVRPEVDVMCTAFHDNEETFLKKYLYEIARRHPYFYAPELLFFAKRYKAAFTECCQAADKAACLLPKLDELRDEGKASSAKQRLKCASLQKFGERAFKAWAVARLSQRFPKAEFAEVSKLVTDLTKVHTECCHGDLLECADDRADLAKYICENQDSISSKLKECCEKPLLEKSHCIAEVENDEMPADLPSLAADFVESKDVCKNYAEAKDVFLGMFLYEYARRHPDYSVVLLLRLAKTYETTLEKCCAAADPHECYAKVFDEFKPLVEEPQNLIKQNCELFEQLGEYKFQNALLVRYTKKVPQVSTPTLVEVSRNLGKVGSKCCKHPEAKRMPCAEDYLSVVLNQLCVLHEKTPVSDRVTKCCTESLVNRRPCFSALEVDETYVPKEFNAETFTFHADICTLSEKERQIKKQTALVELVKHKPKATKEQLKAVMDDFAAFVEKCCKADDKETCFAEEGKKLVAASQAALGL

Row | SMILES | toxicity to Jurkat sh-Bak cells [1] | effect on electrophoretic mobility of pBR322 forms [2] | stable in DMSO solution (time) ([3]; DMSO) [days] | stable in H2O (time) ([3]; H2O) [h] | solubility in H2O ([4]; H2O) | cell death / growth in DU-145 cells [5] | times more cytotoxic than cisplatin [6] [times] | effect on CD spectrum of CT DNA / interaction with CT DNA [7] | IC50 [8] [µM] | times more cytotoxic than cisplatin [9] | solubility at concentrations required for ITC ([4]; ITC conditions, phosphate buffer) | quenching of HSA fluorescence [10] | cell death in Jurkat cells [11]
1 | N.N.[Cl][Pt][Cl] [Cisplatin, reference compound] | activity is totally dependent on the presence of functional Bax and Bak | decrease in mobility of the CCC form and an increase in mobility of the OC form | – | – | – | – | – | – | – | – | – | – | –
2 | O=C(N=P12CN3CN(CN(C3)C1)C2)c1ccccn1 [Compound 1, TPA=N-C(O)-2-NC5H4 (N,N-IM)] | – | does not cause any shift for either form | 14 | 3 | soluble | – | – | – | – | – | – | – | –
3 | O=C1[N-][Au]([Cl])([Cl])[n+]2ccccc21 [Compound 5, [AuCl2(HN-C(O)-2-NC5H4)]] | exhibited some toxicity | – | – | – | – | do not induce cell death in DU-145 at 24 h | 4 | decrease in helicity (destabilizing effect); also recorded: interacts more strongly with DNA most likely by intercalation | 3.1 | seven | poor solubility at the required concentrations | higher quenching | induced cell death in Jurkat cells; also recorded: induce both necrotic and apoptotic cell death
